Data published in ChEMBL document CHEMBL3046951, “Volatile constituents from the leaves of Callicarpa japonica Thunb. and their antibacterial activities” (2004).

Tests used:
Staphylococcus aureus [1] = assay: Antimicrobial activity against Staphylococcus aureus ATCC 25923 assessed as growth inhibition rate at 1.72 mg/l after 72 hr by spectrophotometry; format: functional; conditions: ATCC 25923, 72 h, read-out: GI
Escherichia coli [2] = assay: Antimicrobial activity against Escherichia coli O157:H7 ATCC 43894 assessed as growth inhibition rate at 1.72 mg/l after 72 hr by spectrophotometry; format: functional; conditions: O157:H7 ATCC 43894, 72 h, read-out: GI
Salmonella typhimurium [3] = assay: Antimicrobial activity against Salmonella enterica subsp. enterica serovar Typhimurium ATCC 14028 assessed as growth inhibition rate at 1.72 mg/l after 72 hr by spectrophotometry; format: functional; conditions: ATCC 14028, 72 h, read-out: GI
Method in brief: (§1)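 Salmonella Typhimurium ATCC 14028 grown in nutrient broth at 30 °C, precultured 24 h, then subcultured 1:100 for 18 h before testing. Single volatile compounds (>95% pure) were added. OD was read every 24 h over 72 h in a Bioscreen C, with 10% Tween 80 as the comparison control.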

Listeria monocytogenes [4] = assay: Antimicrobial activity against Listeria monocytogenes ATCC 19111 assessed as growth inhibition rate at 1.72 mg/l after 72 hr by spectrophotometry; format: functional; conditions: ATCC 19111, 72 h, read-out: GI
Method in brief: (§2)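 L. monocytogenes was grown at 30 °C in tryptic soy broth, subcultured for 18 h, and exposed to pure volatile compounds (>95% purity). Growth was followed by Bioscreen C optical density every 24 h for 72 h against a 10% Tween 80 control.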

Vibrio parahaemolyticus [5] = assay: Antimicrobial activity against Vibrio parahaemolyticus ATCC 33844 assessed as growth inhibition rate at 1.72 mg/l after 72 hr by spectrophotometry; format: functional; conditions: ATCC 33844, 72 h, read-out: GI
Bacillus cereus [6] = assay: Antimicrobial activity against Bacillus cereus ATCC 11778 assessed as growth inhibition rate at 1.72 mg/l after 72 hr by spectrophotometry; format: functional; conditions: ATCC 11778, 72 h, read-out: GI
Method in brief: (§3)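 Pure volatile compounds (purity >95%; one at 90%) were tested against B. cereus ATCC 11778. The strain was grown at 30 °C in nutrient broth for 24 h, then subcultured for 18 h. Optical density was read in a Bioscreen C every 24 h for 72 h, with 10% Tween 80 as the control.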

Escherichia coli [7] = assay: Antimicrobial activity against Escherichia coli O157:H7 ATCC 43894 assessed as growth inhibition rate at 5.8 mg/l after 72 hr by spectrophotometry; format: functional; conditions: O157:H7 ATCC 43894, 72 h, read-out: GI
Staphylococcus aureus [8] = assay: Antimicrobial activity against Staphylococcus aureus ATCC 25923 assessed as growth inhibition rate at 5.8 mg/l after 72 hr by spectrophotometry; format: functional; conditions: ATCC 25923, 72 h, read-out: GI
Listeria monocytogenes [9] = assay: Antimicrobial activity against Listeria monocytogenes ATCC 19111 assessed as growth inhibition rate at 5.8 mg/l after 72 hr by spectrophotometry; format: functional; conditions: ATCC 19111, 72 h, read-out: GI; method in brief: as §2
Salmonella typhimurium [10] = assay: Antimicrobial activity against Salmonella enterica subsp. enterica serovar Typhimurium ATCC 14028 assessed as growth inhibition rate at 5.8 mg/l after 72 hr by spectrophotometry; format: functional; conditions: ATCC 14028, 72 h, read-out: GI
Vibrio parahaemolyticus [11] = assay: Antimicrobial activity against Vibrio parahaemolyticus ATCC 33844 assessed as growth inhibition rate at 5.8 mg/l after 72 hr by spectrophotometry; format: functional; conditions: ATCC 33844, 72 h, read-out: GI
Bacillus cereus [12] = assay: Antimicrobial activity against Bacillus cereus ATCC 11778 assessed as growth inhibition rate at 5.8 mg/l after 72 hr by spectrophotometry; format: functional; conditions: ATCC 11778, 72 h, read-out: GI; method in brief: as §3
Salmonella typhimurium [13] = assay: Antimicrobial activity against Salmonella enterica subsp. enterica serovar Typhimurium ATCC 14028 assessed as growth inhibition rate at 6.32 mg/l after 72 hr by spectrophotometry; format: functional; conditions: ATCC 14028, 72 h, read-out: GI
Escherichia coli [14] = assay: Antimicrobial activity against Escherichia coli O157:H7 ATCC 43894 assessed as growth inhibition rate at 6.32 mg/l after 72 hr by spectrophotometry; format: functional; conditions: O157:H7 ATCC 43894, 72 h, read-out: GI
Listeria monocytogenes [15] = assay: Antimicrobial activity against Listeria monocytogenes ATCC 19111 assessed as growth inhibition rate at 6.32 mg/l after 72 hr by spectrophotometry; format: functional; conditions: ATCC 19111, 72 h, read-out: GI; method in brief: as §2
Staphylococcus aureus [16] = assay: Antimicrobial activity against Staphylococcus aureus ATCC 25923 assessed as growth inhibition rate at 6.32 mg/l after 72 hr by spectrophotometry; format: functional; conditions: ATCC 25923, 72 h, read-out: GI
Vibrio parahaemolyticus [17] = assay: Antimicrobial activity against Vibrio parahaemolyticus ATCC 33844 assessed as growth inhibition rate at 6.32 mg/l after 72 hr by spectrophotometry; format: functional; conditions: ATCC 33844, 72 h, read-out: GI
Bacillus cereus [18] = assay: Antimicrobial activity against Bacillus cereus ATCC 11778 assessed as growth inhibition rate at 6.32 mg/l after 72 hr by spectrophotometry; format: functional; conditions: ATCC 11778, 72 h, read-out: GI; method in brief: as §3
Vibrio parahaemolyticus [19] = assay: microbe, parasite or virus in culture; conditions: ATCC 33844, 72 h, read-out: GI
Staphylococcus aureus [20] = assay: microbe, parasite or virus in culture; conditions: ATCC 25923, 72 h, read-out: GI
Listeria monocytogenes [21] = assay: microbe, parasite or virus in culture; conditions: ATCC 19111, 72 h, read-out: GI
Salmonella typhimurium [22] = assay: microbe, parasite or virus in culture; conditions: Salmonella enterica, ATCC 14028, 72 h, read-out: GI
Escherichia coli [23] = assay: microbe, parasite or virus in culture; conditions: O157:H7 ATCC 43894, 72 h, read-out: GI
Bacillus cereus [24] = assay: microbe, parasite or virus in culture; conditions: ATCC 11778, 72 h, read-out: GI
Bacillus cereus [25] = assay: Antimicrobial activity against Bacillus cereus ATCC 11778 assessed as growth inhibition rate at 16.8 mg/l after 72 hr by spectrophotometry; format: functional; conditions: ATCC 11778, 72 h, read-out: GI; method in brief: as §3
Staphylococcus aureus [26] = assay: Antimicrobial activity against Staphylococcus aureus ATCC 25923 assessed as growth inhibition rate at 16.8 mg/l after 72 hr by spectrophotometry; format: functional; conditions: ATCC 25923, 72 h, read-out: GI
Escherichia coli [27] = assay: Antimicrobial activity against Escherichia coli O157:H7 ATCC 43894 assessed as growth inhibition rate at 16.8 mg/l after 72 hr by spectrophotometry; format: functional; conditions: O157:H7 ATCC 43894, 72 h, read-out: GI
Vibrio parahaemolyticus [28] = assay: Antimicrobial activity against Vibrio parahaemolyticus ATCC 33844 assessed as growth inhibition rate at 16.8 mg/l after 72 hr by spectrophotometry; format: functional; conditions: ATCC 33844, 72 h, read-out: GI
Listeria monocytogenes [29] = assay: Antimicrobial activity against Listeria monocytogenes ATCC 19111 assessed as growth inhibition rate at 16.8 mg/l after 72 hr by spectrophotometry; format: functional; conditions: ATCC 19111, 72 h, read-out: GI; method in brief: as §2
Salmonella typhimurium [30] = assay: Antimicrobial activity against Salmonella enterica subsp. enterica serovar Typhimurium ATCC 14028 assessed as growth inhibition rate at 16.8 mg/l after 72 hr by spectrophotometry; format: functional; conditions: ATCC 14028, 72 h, read-out: GI; method in brief: as §1

For CCC(=O)C(C)=O [2,3-PENTANEDIONE], the inhibition of growth at 1.72 µg/mL (Staphylococcus aureus [1]) was 47.4%, the inhibition of growth at 1.72 µg/mL (Escherichia coli [2]) was 9.6% and the inhibition of growth at 1.72 µg/mL (Salmonella typhimurium [3]) was 25.5%. The inhibition of growth at 1.72 µg/mL (Listeria monocytogenes [4]) was 26.2%, the inhibition of growth at 1.72 µg/mL (Vibrio parahaemolyticus [5]) was 39.3% and the inhibition of growth at 1.72 µg/mL (Bacillus cereus [6]) was 26.9%.

With C=CC(O)CC (stereo not given) the inhibition of growth at 5.8 µg/mL (Escherichia coli [7]) was 0%, the inhibition of growth at 5.8 µg/mL (Staphylococcus aureus [8]) was 2.4% and the inhibition of growth at 5.8 µg/mL (Listeria monocytogenes [9]) was 0.4%. For the same compound, the inhibition of growth at 5.8 µg/mL (Salmonella typhimurium [10]) was 5%, the inhibition of growth at 5.8 µg/mL (Vibrio parahaemolyticus [11]) was 1.9% and the inhibition of growth at 5.8 µg/mL (Bacillus cereus [12]) was 9.3%.

CCCCCC(=O)CC [3-OCTANONE] was tested, and the inhibition of growth at 6.32 µg/mL (Salmonella typhimurium [13]) was 5.1%, the inhibition of growth at 6.32 µg/mL (Escherichia coli [14]) was 3.1% and the inhibition of growth at 6.32 µg/mL (Listeria monocytogenes [15]) was 0%. For the same compound, the inhibition of growth at 6.32 µg/mL (Staphylococcus aureus [16]) was 5.2%, the inhibition of growth at 6.32 µg/mL (Vibrio parahaemolyticus [17]) was 0% and the inhibition of growth at 6.32 µg/mL (Bacillus cereus [18]) was 0%.

CCCO [PROPANOL] showed an inhibition of growth at 1.76 µg/mL (Vibrio parahaemolyticus [19]) of 0%, an inhibition of growth at 1.76 µg/mL (Staphylococcus aureus [20]) of 6.1% and an inhibition of growth at 1.76 µg/mL (Listeria monocytogenes [21]) of 0%. It also gave an inhibition of growth at 1.76 µg/mL (Salmonella typhimurium [22]) of 2.6%, an inhibition of growth at 1.76 µg/mL (Escherichia coli [23]) of 0% and an inhibition of growth at 1.76 µg/mL (Bacillus cereus [24]) of 0%.

CCCCCC=O [HEXANAL] gave an inhibition of growth at 16.8 µg/mL (Bacillus cereus [25]) of 19.3%, an inhibition of growth at 16.8 µg/mL (Staphylococcus aureus [26]) of 11.3% and an inhibition of growth at 16.8 µg/mL (Escherichia coli [27]) of 41.5%. For the same compound, the inhibition of growth at 16.8 µg/mL (Vibrio parahaemolyticus [28]) was 57.8%, the inhibition of growth at 16.8 µg/mL (Listeria monocytogenes [29]) was 14.4% and the inhibition of growth at 16.8 µg/mL (Salmonella typhimurium [30]) was 39.1%.
